Assay results as given in article PMC3654155 (Bioorganic & medicinal chemistry letters, 2013).

Legend:
[1] = system: Rtt109; conditions: ref [14], [20]; cited from earlier work
[2] = target: T1, Rtt109-Vps75 (Saccharomyces cerevisiae, UniProt Q07794); assay: Rtt109-Vps75 HAT reaction-rate assay with H3n21 peptide, released CoA quantified; type: biochemical; conditions: for Vmax, acetyl-CoA titration: 50 nM Rtt109-Vps75, 15 µM H3n21
T1 sequence (Q07794 1-436): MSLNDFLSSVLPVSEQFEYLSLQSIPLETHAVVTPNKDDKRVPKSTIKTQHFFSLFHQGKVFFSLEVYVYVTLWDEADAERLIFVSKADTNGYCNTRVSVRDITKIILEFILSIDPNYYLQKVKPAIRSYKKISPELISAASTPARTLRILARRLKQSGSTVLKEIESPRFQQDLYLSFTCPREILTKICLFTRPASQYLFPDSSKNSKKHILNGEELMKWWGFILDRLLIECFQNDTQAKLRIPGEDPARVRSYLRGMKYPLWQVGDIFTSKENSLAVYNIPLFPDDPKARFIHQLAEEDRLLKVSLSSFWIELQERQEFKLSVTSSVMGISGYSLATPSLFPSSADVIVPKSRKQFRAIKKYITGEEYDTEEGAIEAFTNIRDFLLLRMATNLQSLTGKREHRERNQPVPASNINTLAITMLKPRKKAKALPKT
T1 sequence (P53853 1-264 partner): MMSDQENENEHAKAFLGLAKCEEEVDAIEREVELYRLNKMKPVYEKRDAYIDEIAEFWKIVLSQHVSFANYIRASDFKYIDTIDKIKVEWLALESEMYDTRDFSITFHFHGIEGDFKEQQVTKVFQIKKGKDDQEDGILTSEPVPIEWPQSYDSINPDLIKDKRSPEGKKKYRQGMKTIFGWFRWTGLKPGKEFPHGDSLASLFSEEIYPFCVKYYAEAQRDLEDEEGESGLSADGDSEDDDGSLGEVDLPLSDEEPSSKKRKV

[3] = target: T1, Rtt109-Vps75; assay: Single-point HAT reactions, CoA formed by the end of a 30-minute reaction; type: biochemical; conditions: data not shown
[4] = target: T2, p300 (Homo sapiens, UniProt Q09472); assay: p300 HAT reaction-rate assay with H3n21 peptide; type: biochemical, mammalian
Outline: (§1)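 Enzyme: 3.1 µg/ml (61 nM) Gcn5 or 15 µg/ml p300, with 15 µM H3n21 peptide. Enzyme and peptide pre-incubated with DMSO or test compound for 5 min at 30°C. Reactions started with 30 µM acetyl-CoA. Released CoA quantified every 2 min over the first 10 min. Rate derived by linear regression of product versus time. Compound capped at 100 µM. For p300, single-point assays were also run at 0.5–2 µM compound.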

[5] = target: Gcn5 (Saccharomyces cerevisiae, UniProt Q03330); assay: Gcn5 HAT reaction-rate assay with H3n21 peptide; type: biochemical
Outline: as §1

[6] = target: T1, Rtt109-Vps75; assay: HAT-ELISA of H3K56 acetylation on; type: biochemical; conditions: 500 nM compound, 50 nM Rtt109, 50 nM Vps75, 30 min, 30°C
[7] = target: Rtt109/Asf1 (Saccharomyces cerevisiae, UniProt Q07794); assay: HAT-ELISA of H3K56 acetylation on; type: biochemical; conditions: 500 nM compound, 50 nM Rtt109, 400 nM Asf1N, 30 min, 30°C
Outline: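 Reaction mix: 50 nM Rtt109, 400 nM Asf1N and […] (H3-H4)2 tetramers, pre-incubated 5 min with DMSO or 500 nM test compound. Started with 15 µM acetyl-CoA, with water as the no-substrate control, then incubated 30 min at 30°C. H3K56ac detected by ELISA with H3K56ac-specific rabbit antiserum. Signal normalised to DMSO plus acetyl-CoA.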

[8] = target: T2, p300; assay: HAT-ELISA on; type: biochemical, mammalian; conditions: 500 nM compound, 15 µg/ml p300
[9] = target: T1, Rtt109-Vps75; assay: Dialysis and time-course tests of tight binding to Rtt109-Vps75; type: biochemical
[10] = system: C. albicans; assay: Cellular levels of H3K56ac; type: cell-based; conditions: data not shown
[11] = system: Saccharoyces cerevisiae; assay: Cellular levels of H3K56ac; type: cell-based; conditions: data not shown
[12] = system: C. albicans; assay: Sensitivity to the DNA damaging agent camptothecin; type: cell-based; conditions: data not shown
[13] = system: Saccharoyces cerevisiae; assay: Sensitivity to the DNA damaging agent camptothecin; type: cell-based; conditions: data not shown
[14] = Solubility limit in HAT assays; type: physicochemical; conditions: not tested above 100 µM

T2 sequence (Q09472 whole entry, species assumed): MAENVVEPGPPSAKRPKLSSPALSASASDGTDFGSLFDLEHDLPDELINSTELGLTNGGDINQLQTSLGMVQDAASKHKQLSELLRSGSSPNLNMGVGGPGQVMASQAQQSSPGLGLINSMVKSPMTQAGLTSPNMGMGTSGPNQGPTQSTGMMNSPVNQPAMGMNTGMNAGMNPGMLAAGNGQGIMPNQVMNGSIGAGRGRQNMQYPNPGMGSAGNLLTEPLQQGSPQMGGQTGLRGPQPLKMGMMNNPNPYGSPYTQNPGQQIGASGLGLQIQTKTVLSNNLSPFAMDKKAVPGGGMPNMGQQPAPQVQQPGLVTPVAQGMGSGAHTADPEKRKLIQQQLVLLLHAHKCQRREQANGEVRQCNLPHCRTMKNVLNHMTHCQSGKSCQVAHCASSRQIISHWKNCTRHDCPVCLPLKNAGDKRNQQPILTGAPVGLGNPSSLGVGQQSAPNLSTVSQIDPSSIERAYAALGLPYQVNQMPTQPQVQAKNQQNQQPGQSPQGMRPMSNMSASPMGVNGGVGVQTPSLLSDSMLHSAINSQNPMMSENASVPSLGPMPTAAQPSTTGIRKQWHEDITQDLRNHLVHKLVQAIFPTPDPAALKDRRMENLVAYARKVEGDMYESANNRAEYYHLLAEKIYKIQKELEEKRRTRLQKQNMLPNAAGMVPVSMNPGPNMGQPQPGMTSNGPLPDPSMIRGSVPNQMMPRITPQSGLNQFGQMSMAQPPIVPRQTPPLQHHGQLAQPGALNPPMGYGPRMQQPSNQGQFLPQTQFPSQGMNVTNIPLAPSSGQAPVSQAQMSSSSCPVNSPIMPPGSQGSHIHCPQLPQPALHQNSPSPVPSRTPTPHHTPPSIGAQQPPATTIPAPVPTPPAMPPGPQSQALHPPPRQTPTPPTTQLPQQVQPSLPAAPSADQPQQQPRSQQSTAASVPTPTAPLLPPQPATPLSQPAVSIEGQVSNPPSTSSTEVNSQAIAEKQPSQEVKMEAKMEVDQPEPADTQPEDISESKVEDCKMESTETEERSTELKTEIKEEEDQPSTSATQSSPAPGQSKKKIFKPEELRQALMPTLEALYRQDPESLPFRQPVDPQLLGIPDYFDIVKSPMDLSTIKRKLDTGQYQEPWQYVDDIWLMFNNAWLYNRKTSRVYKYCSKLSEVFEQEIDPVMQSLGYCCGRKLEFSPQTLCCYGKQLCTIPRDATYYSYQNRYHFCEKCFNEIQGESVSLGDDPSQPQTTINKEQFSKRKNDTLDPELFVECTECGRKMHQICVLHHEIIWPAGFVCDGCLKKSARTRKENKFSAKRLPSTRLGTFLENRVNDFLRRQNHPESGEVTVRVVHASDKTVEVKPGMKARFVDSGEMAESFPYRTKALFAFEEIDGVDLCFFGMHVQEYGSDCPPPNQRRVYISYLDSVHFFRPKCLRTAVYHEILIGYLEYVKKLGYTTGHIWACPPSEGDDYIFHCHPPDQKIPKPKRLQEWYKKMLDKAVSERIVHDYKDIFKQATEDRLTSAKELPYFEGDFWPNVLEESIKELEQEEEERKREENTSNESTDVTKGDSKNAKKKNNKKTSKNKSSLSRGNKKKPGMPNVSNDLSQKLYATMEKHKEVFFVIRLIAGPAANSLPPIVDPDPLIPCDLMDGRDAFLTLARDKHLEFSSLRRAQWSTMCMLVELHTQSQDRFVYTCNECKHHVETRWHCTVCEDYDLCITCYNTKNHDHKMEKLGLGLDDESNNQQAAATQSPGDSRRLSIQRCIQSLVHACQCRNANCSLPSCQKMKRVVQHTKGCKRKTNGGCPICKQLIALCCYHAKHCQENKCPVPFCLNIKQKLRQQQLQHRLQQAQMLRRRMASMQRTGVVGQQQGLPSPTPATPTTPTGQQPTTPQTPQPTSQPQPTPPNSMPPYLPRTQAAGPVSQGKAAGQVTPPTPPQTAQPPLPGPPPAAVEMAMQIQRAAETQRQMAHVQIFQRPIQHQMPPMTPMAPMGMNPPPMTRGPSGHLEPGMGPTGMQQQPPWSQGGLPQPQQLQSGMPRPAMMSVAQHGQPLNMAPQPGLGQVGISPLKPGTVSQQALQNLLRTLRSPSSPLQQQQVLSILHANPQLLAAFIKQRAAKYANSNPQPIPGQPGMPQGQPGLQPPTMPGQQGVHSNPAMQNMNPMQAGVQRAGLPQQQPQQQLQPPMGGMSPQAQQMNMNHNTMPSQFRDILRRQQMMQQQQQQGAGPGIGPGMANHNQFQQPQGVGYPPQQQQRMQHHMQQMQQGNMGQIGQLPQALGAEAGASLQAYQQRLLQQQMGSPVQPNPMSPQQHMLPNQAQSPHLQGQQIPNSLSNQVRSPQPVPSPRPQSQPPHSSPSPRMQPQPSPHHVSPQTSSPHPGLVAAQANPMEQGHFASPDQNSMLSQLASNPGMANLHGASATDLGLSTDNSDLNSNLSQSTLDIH
Gcn5, sequence (Q03330 whole entry): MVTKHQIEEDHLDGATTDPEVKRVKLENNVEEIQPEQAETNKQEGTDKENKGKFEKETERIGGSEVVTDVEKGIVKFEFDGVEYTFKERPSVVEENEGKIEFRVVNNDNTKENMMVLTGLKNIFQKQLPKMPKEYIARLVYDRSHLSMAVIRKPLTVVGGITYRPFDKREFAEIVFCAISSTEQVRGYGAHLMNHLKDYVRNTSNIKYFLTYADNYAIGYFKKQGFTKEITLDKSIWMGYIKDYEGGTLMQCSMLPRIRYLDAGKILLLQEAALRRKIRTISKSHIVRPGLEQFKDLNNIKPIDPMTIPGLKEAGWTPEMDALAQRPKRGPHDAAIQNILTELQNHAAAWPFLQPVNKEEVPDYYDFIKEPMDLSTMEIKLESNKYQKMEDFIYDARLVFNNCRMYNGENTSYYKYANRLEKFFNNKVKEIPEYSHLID

CC(=O)N[C@@H](CCCCNC(=O)CSCCNC(=O)CCNC(=O)[C@H](O)C(C)(C)COP(=O)(O)OP(=O)(O)OC[C@H]1O[C@@H](n2cnc3c(N)ncnc32)[C@H](O)[C@@H]1OP(=O)(O)O)C(N)=O [Lys-CoA]
effect on Rtt109 catalysis [1]: do not affect Rtt109 catalysis

CCC1(c2ccccc2)NC(=O)N(CC(=O)N(C)Cc2c(F)cccc2Cl)C1=O (stereo not shown) [SAR9]
effect on reaction rates, dose response ([2]; 100 nM – 1 µM compound, 50 nM Rtt109-Vps75): minimal inhibition even at the highest concentration tested | inhibition of acetylation by Rtt109-Vps75 in single-point HAT reactions [3]: not as potent as compound 1

CCCC1(c2ccccc2)NC(=O)N(CC(=O)N(C)Cc2c(F)cccc2Cl)C1=O (stereo not shown) [compound 1, N-[(2-chloro-6-fluorophenyl)methyl]-2-(2,5-dioxo-4-phenyl-4-propylimidazolidin-1-yl)-N-methylacetamide]
preference for inhibition of Rtt109 over p300 and Gcn5 [2]: greater than two order of magnitude preference | Vmax, acetyl-CoA titration ([2]; 30 µM compound 1): 1.46 ± 0.08 nM/s | Vmax, acetyl-CoA titration ([2]; 60 µM compound 1): 0.68 ± 0.09 nM/s | inhibition of Rtt109-Vps75 in single point enzyme assay ([2]; 0.5 – 2 µM compound): inhibited Rtt109 | inhibition of p300 in single point enzyme assay ([4]; 0.5 – 2 µM compound): without inhibiting p300 | enzyme reaction rate remaining, p300 ([4]; compound up to 100 µM, 15 µg/ml p300): ≥ 80 % activity | inhibition of HAT activity of p300 ([4]; dose response up to 100 µM): did not significantly inhibit | enzyme reaction rate remaining, Gcn5 ([5]; compound up to 100 µM, 61 nM Gcn5): ≥ 80 % activity | inhibition of HAT activity of Gcn5 ([5]; dose response up to 100 µM): did not significantly inhibit | inhibition of H3K56 acetylation by Rtt109-Vps75 [6]: inhibited acetylation | inhibition of H3K56 acetylation by Rtt109/Asf1 [7]: inhibited acetylation | inhibition of p300 HAT activity on (H3-H4)2 tetramers [8]: no inhibitory effect | time course of inhibition ([9]; 1 µM Rtt109-Vps75 with 1.0 µM compound 1, incubated 0-60 minutes on ice): the degree of inhibition increased during the entire 60 minutes | mode of inhibition ([9]; from substrate titrations, dialysis and enzyme-concentration dependence): tight or perhaps irreversible inhibitor | effect on cellular levels of H3K56ac [10]: have not observed that compound 1 is able to affect | effect on cellular levels of H3K56ac [11]: have not observed that compound 1 is able to affect | effect on sensitivity to camptothecin [12]: have not observed that compound 1 is able to affect | effect on sensitivity to camptothecin [13]: have not observed that compound 1 is able to affect | solubility in assay [14]: solubility limitations
